Source: ChEMBL document CHEMBL1130044, “Design, synthesis, and evaluation of tetrahydropyrimidinones as an example of a general approach to nonpeptide HIV protease inhibitors” (J Med Chem, 1997)

Key:
[1] = target: Human immunodeficiency virus type 1 protease (Human immunodeficiency virus 1, UniProt Q72874); test: Binding affinity against HIV protease
Summary of the method: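 HIV protease inhibition measured as cleavage of a fluorescent substrate, with the cleavage products quantified by HPLC. Ki values were derived from this assay.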

[2] = tested on: Human immunodeficiency virus type 1 (RF/HAT ISOLATE); test: Reduction in HIV viral RNA concentration by 90% in MT-2 cells infected with HIV-1RF.; type: functional; settings: Human immunodeficiency virus 1, RF, MT2
Summary of the method: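 MT-2 cells infected with HIV-1RF; viral RNA transcript accumulation measured 3 days post-infection; value is the compound concentration lowering viral RNA by 90% from the reference level.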

[3] = tested on: MT2; test: Concentration required to reduce HIV viral RNA concentration by 90% in MT-2 cells infected with HIV-1RF was determined; settings: Homo sapiens

Question: For O=C1N(Cc2ccccc2)[C@H](CCc2ccccc2)[C@@H](O)[C@@H](Cc2ccccc2)N1Cc1ccccc1, which Ki [1] is on record?
Answer: 15 nM

Question: And the IC90 [2]?
Answer: 2800 nM

Question: O=C1N(Cc2ccc3ccccc3c2)C(Cc2ccccc2)P(=O)(O)C(Cc2ccccc2)N1Cc1ccc2ccccc2c1 (stereo unspecified) was tested. Which IC90 [3] did it give?
Answer: 260 nM

Question: How did the IC90 [2] turn out when N=C(NO)c1cccc(CN2C(=O)N(Cc3cccc(/C(N)=N/O)c3)[C@H](CCc3ccccc3)[C@@H](O)[C@H]2Cc2ccccc2)c1 was run?
Answer: 49 nM

Question: How did the Ki [1] turn out when NC(=O)c1cccc(CN2C(=O)N(Cc3cccc(C(N)=O)c3)[C@@H](Cc3ccccc3)[C@@H](O)[C@@H]2CCc2ccccc2)c1 was run?
Answer: 4800 nM

Question: What about the IC90 [2] of the same compound?
Answer: > 5000 nM

Question: With O=C1N(Cc2ccccc2)[C@@H](Cc2ccccc2)C(O)[C@H](Cc2ccccc2)N1Cc1ccccc1 as the compound, how does the IC90 [3] read?
Answer: 80000 nM

Question: NC(=O)c1cc(CN2C(=O)N(Cc3ccc(F)c(C(N)=O)c3)[C@H](Cc3ccccc3)[C@H](O)[C@H]2CCc2ccccc2)ccc1F was tested. Which Ki [1] did it give?
Answer: 1.4 nM

Question: And the IC90 [2]?
Answer: 490 nM

Question: What does the source list for Nc1cccc(CN2C(=O)N(Cc3cccc(N)c3)[C@H](Cc3ccccc3)[C@H](O)[C@H]2CCc2ccccc2)c1?
Answer: Ki [1]: 1.7 nM; IC90 [2]: 365 nM

Question: For Nc1ccc(CN2C(=O)N(Cc3ccc(N)c(F)c3)[C@H](Cc3ccccc3)[C@H](O)[C@H]2CCc2ccccc2)cc1F, which Ki [1] is on record?
Answer: 8 nM

Question: And the IC90 [2]?
Answer: 540 nM

Question: Which results are given for O=C1N(Cc2cccc(CO)c2)[C@H](CCc2ccccc2)[C@@H](O)[C@@H](Cc2ccccc2)N1Cc1cccc(CO)c1?
Answer: Ki [1]: 0.49 nM; IC90 [2]: 109 nM

Question: Which Ki [1] does the source give for Nc1cc(CN2C(=O)N(Cc3ccc(F)c(N)c3)[C@H](Cc3ccccc3)[C@H](O)[C@H]2CCc2ccccc2)ccc1F here?
Answer: 0.25 nM

Question: And the IC90 [2]?
Answer: 36 nM

Question: For COC(=O)c1cccc(CN2C(=O)C(=O)N(Cc3cccc(C(=O)OC)c3)[C@H](Cc3ccccc3)[C@H](O)[C@H]2CCc2ccccc2)c1, which Ki [1] is on record?
Answer: 40 nM

Question: O=C1N(CC2CC2)[C@H](CCc2ccccc2)[C@@H](O)[C@@H](Cc2ccccc2)N1CC1CC1 was tested. Which Ki [1] did it give?
Answer: 3.8 nM

Question: And the IC90 [2]?
Answer: 5200 nM

Question: How did the Ki [1] turn out when NC(=O)c1cccc(CN2C(=O)N(Cc3cccc(C(N)=O)c3)[C@H](Cc3ccccc3)[C@H](O)[C@H]2CCc2ccccc2)c1 was run?
Answer: 0.088 nM

Question: What about the IC90 [2] of the same compound?
Answer: 35 nM

Question: How did the Ki [1] turn out when O=C1N(Cc2cccc(O)c2)[C@H](Cc2ccccc2)C(O)[C@@H](Cc2ccccc2)N1Cc1cccc(O)c1 was run?
Answer: 33 nM

Question: For COC(=O)c1cccc(CN2C(=O)N(Cc3cccc(C(=O)OC)c3)[C@H](Cc3ccccc3)[C@H](O)[C@H]2CCc2ccccc2)c1, which IC90 [2] is on record?
Answer: > 5000 nM

Question: COC(=O)c1ccc(CN2C(=O)N(Cc3ccc(C(=O)OC)cc3)[C@H](Cc3ccccc3)[C@H](O)[C@H]2CCc2ccccc2)cc1 was tested. Which Ki [1] did it give?
Answer: 1970 nM

Question: What about the IC90 [2] of the same compound?
Answer: > 5000 nM

Question: What does the source list for O=C1N(Cc2cccc(O)c2)[C@H](CCc2ccccc2)[C@@H](O)[C@@H](Cc2ccccc2)N1Cc1cccc(O)c1?
Answer: Ki [1]: 0.3 nM; IC90 [2]: 115 nM

Question: How did the IC90 [2] turn out when O=C1N[C@H](CCc2ccccc2)[C@@H](O)[C@@H](Cc2ccccc2)N1 was run?
Answer: > 5000 nM

Question: How did the Ki [1] turn out when O=C1N(Cc2cccc(CO)c2)[C@@H](CCc2ccccc2)[C@H](O)[C@H](Cc2ccccc2)N1Cc1cccc(CO)c1 was run?
Answer: 550 nM

Question: And the IC90 [2]?
Answer: > 5000 nM

Question: Which results are given for N#Cc1cccc(CN2C(=O)N(Cc3cccc(C#N)c3)[C@H](Cc3ccccc3)[C@H](O)[C@H]2CCc2ccccc2)c1?
Answer: Ki [1]: 11 nM; IC90 [2]: 1600 nM

Question: How did the Ki [1] turn out when CNc1cccc(CN2C(=O)N(Cc3cccc(NC)c3)[C@H](Cc3ccccc3)[C@H](O)[C@H]2CCc2ccccc2)c1 was run?
Answer: 4.9 nM

Question: And the IC90 [2]?
Answer: 328 nM

Question: With N#Cc1cccc(CN2C(=O)N(Cc3cccc(C#N)c3)[C@@H](Cc3ccccc3)[C@@H](O)[C@@H]2CCc2ccccc2)c1 as the compound, how does the Ki [1] read?
Answer: 8000 nM

Question: What about the IC90 [2] of the same compound?
Answer: > 5000 nM

Question: Which IC90 [2] does the source give for N=C(NO)c1cccc(CN2C(=O)N(Cc3cccc(/C(N)=N\O)c3)[C@@H](CCc3ccccc3)[C@H](O)[C@@H]2Cc2ccccc2)c1 here?
Answer: > 5000 nM

Question: Which IC90 [2] does the source give for COC(=O)c1cccc(CN2C(=O)N(Cc3cccc(C(=O)OC)c3)[C@@H](Cc3ccccc3)[C@@H](O)[C@@H]2CCc2ccccc2)c1 here?
Answer: > 5000 nM

Question: How did the Ki [1] turn out when O=C1N(Cc2ccc(CO)cc2)[C@H](CCc2ccccc2)[C@@H](O)[C@@H](Cc2ccccc2)N1Cc1ccc(CO)cc1 was run?
Answer: 2.5 nM

Question: And the IC90 [2]?
Answer: 3600 nM
